Results from ChEMBL document CHEMBL1154512, “PA-824 kills nonreplicating Mycobacterium tuberculosis by intracellular NO release” (2008).
Converted amounts (≈) assume the structure as drawn.

What was measured:
[1] = tested on: Mycobacterium tuberculosis; experiment: Bactericidal activity against Mycobacterium tuberculosis H37Rv under aerobic condition by broth dilution method; format: functional
Summary of the method: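 MIC taken as the micromolar concentration inhibiting 99% of growth of an Mtb inoculum.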

[2] = tested on: Mycobacterium tuberculosis; experiment: Mycobactericidal activity against Mycobacterium tuberculosis H37Rv assessed as minimum anaerobicidal concentration required for 1 log reduction in bacterial numbers after 1 week under hypoxic non replicating condition; format: functional
Summary of the method: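 Mtb adapted to hypoxia was exposed to compound for 1 week. MAC taken as the micromolar concentration giving a 1 log drop in bacterial numbers.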

[3] = target: Deazaflavin-dependent nitroreductase (Mycobacterium tuberculosis) (UniProt P9WP15); experiment: Ratio of Kcat to Km for Mycobacterium tuberculosis Rv3547 expressed in Escherichia coli co-transfected with maltose-binding fusion protein
Sequence of Deazaflavin-dependent nitroreductase (Mycobacterium tuberculosis) (P9WP15 whole entry, the tested form may be a part): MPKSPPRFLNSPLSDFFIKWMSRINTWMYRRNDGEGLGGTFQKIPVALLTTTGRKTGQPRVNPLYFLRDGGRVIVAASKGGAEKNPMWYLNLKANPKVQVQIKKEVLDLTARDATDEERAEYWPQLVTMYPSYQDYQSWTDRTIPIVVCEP
Summary of the method: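 Ddn (Rv3547) expressed in E. coli as a maltose-binding protein fusion and purified on amylose resin. Activity followed as time- and enzyme-dependent reoxidation of reduced F420 (F420H2), with the nitroimidazole as substrate. Kinetic values given as kcat/Km (min–1 μM–1).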

[4] = target: Deazaflavin-dependent nitroreductase (Mycobacterium tuberculosis) (UniProt P9WP15); experiment: Binding affinity to Mycobacterium tuberculosis Rv3547 assessed as nitrous acid production by Griess method in presence of cofactor F420H2
Summary of the method: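 Purified Ddn incubated with the nitroimidazole and F420H2. Reduction monitored as nitrite formation, read with Griess reagent.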

O=CN1CC(OCc2ccc(OC(F)(F)F)cc2)Cn2cc([N+](=O)[O-])nc21 (single isomer, unassigned)
MIC99 [1]: 6.3 µM (≈ 2.43 µg/mL) | Activity [2]: 31 µM

O=[N+]([O-])c1cn2c(n1)OC[C@H](OCc1ccc(OC(F)(F)F)cc1)C2
Ratio [3]: 0.016 | MIC99 [1]: 110 µM (≈ 39.5 µg/mL) | Activity [2]: 250 µM

CCCCc1ccc(CN[C@@H]2COc3nc([N+](=O)[O-])cn3C2)cc1
MIC99 [1]: 0.78 µM (≈ 0.258 µg/mL) | Activity [2]: 75 µM

O=[N+]([O-])c1cn2c(n1)OC[C@@H](NCCc1ccc(OC(F)(F)F)cc1)C2
MIC99 [1]: 0.04 µM (≈ 0.0149 µg/mL) | Activity [2]: 2 µM

O=[N+]([O-])c1cn2c(n1)OC[C@@H](NCc1ccc(OCc3ccc(OC(F)(F)F)cc3)cc1)C2
MIC99 [1]: 0.16 µM (≈ 0.0743 µg/mL) | Activity [2]: 2.1 µM

O=[N+]([O-])c1cn2c(n1)OC[C@@H](NCc1ccc(OC(F)(F)F)cc1)C2
MIC99 [1]: 0.4 µM (≈ 0.143 µg/mL) | Activity [2]: 8 µM

O=[N+]([O-])c1cn2c(n1)NC[C@@H](OCc1ccc(OC(F)(F)F)cc1)C2
MIC99 [1]: 0.8 µM (≈ 0.287 µg/mL) | Activity [2]: 130 µM

O=[N+]([O-])c1cn2c(n1)OC[C@@H](OCc1ccc(OC(F)(F)F)cc1)C2 [PRETOMANID]
Ratio [3]: 0.145 | Activity [4]: Dose-dependent effect | MIC99 [1]: 0.8 µM (≈ 0.287 µg/mL) | Activity [2]: 12 µM

O=[N+]([O-])c1cn2c(n1)OC[C@@H](NCCCCc1ccc(OC(F)(F)F)cc1)C2
MIC99 [1]: 0.04 µM (≈ 0.016 µg/mL) | Activity [2]: 8.1 µM

O=[N+]([O-])c1cn2c(n1)OC[C@@H](NCCCc1ccc(OC(F)(F)F)cc1)C2
MIC99 [1]: 0.08 µM (≈ 0.0309 µg/mL) | Activity [2]: 3.1 µM

O=[N+]([O-])c1cn2c(n1)SC[C@@H](OCc1ccc(OC(F)(F)F)cc1)C2
MIC99 [1]: 1.2 µM (≈ 0.45 µg/mL) | Activity [2]: 25 µM
